The text below walks through data of ChEMBL document CHEMBL4513216, “Probing the Open Global Health Chemical Diversity Library for Multistage-Active Starting Points for Next-Generation Antimalarials” (ACS Infect Dis, 2020).

A short description of this series: Toxicity liver stage against HepG2, at 10uM. The class given is cell-based. More on the design: test concentration 10 uM, cell line HepG2-A16-CD81EGFP. The note with it: human, HepG2-A16-CD81EGFP cells; read-out: INHIBITION
In outline:
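Uninfected HepG2-A16-CD81EGFP cells, 3 × 10^3 per well, 1536-well, plated on prespotted compound at 10 μM final, parasite-free screening media added to match infected plates; puromycin 10 μM positive, DMSO 0.5% negative; run in parallel with 48 h PbLuc assay at 37 °C, 5% CO2; viability by CellTiter-Glo luminescence, normalized to controls.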
On to `CCOCCCNC(=O)C(NC(=O)Cc1cccs1)c1ccc(C)cc1` (stereo unspecified), for which the cytotoxicity at 10 µM was found to be 13.2%. Turning to `CN(Cc1cc(C[C@@H]2C[C@H](N)C2(C)C)no1)c1ccccc1`, the cytotoxicity at 10 µM is -1.8%. Next, `O=C(CCc1ccccc1)NCC1CCN(Cc2ccccc2)CC1`: -6.29%; `Cc1nnc([C@H]2C[C@H]3OCC[C@H]3N(S(=O)(=O)N(C)C)C2)o1`: -8.44%; `COc1ccc(N2CCOCC3(CCCN(c4cnccn4)C3)C2)cc1` (stereo unspecified): 4.29%. With `CCc1ccc(C(O)CN2CCN(c3cccc(OC)c3)CC2)cc1` (stereo unspecified), the cytotoxicity at 10 µM came out at 11.2%. In the case of `c1ccc(-c2nnc3sc(CCN4CCCC4)nn23)cc1`, the cytotoxicity at 10 µM was found to be 6.04%. Turning to `Oc1nnc(-c2cccs2)c2sc(N3CCCCC3)nc12`, the cytotoxicity at 10 µM was 7.52%. Next, `Cc1csc2c(C3CCN(CCOc4ccccc4F)CC3)nc(C)n12`: 5.89%.

As to `CN(C)c1cc(C2CCCN(S(=O)(=O)C3CCCC3)C2)ccn1` (stereo unspecified), the cytotoxicity at 10 µM was -20.8%. `Cn1nccc1CCC(=O)N1CCC(c2cnccn2)CC1`: the cytotoxicity at 10 µM was -21.7%. Next, `O=C(NCCCO)Nc1cnc2cc(Cl)ccc2c1O`: 2.05%. Under `Cc1nc(C)c(C(=O)Nc2cnn(CC(=O)NC3CCCC3)c2)s1` stands -3.33%; under `O=C(N[C@@H]1CN(CCc2ccc(F)cc2)C[C@H]1O)c1cscn1`, -3.08%. Next, `COc1ccc(CN2CCC(c3nnc(-c4scnc4C)o3)CC2)cc1`: -5.03%; `CN(C)[C@@H]1CN(C(=O)COc2cccc(F)c2)C[C@H]1O`: -10.4%. `CN(CCCOc1ccccc1)C(=O)c1csc(-c2nnc[nH]2)n1`: the cytotoxicity at 10 µM is 10.4%.

As to `N#CCCn1cnc2c(F)cc(Br)cc2c1=O`, the cytotoxicity at 10 µM came to 0.997%. Next, `O=C(c1c[nH]nn1)N1CCCC1C1CCCCC1` (stereo unspecified): 3.81%.

Take `O=C(CCn1cncn1)NCC1CCOC1` (stereo unspecified): the cytotoxicity at 10 µM is -43.4%. In the case of `CC(NCCn1cccn1)c1cc(F)ccc1F` (stereo unspecified), the cytotoxicity at 10 µM was 6.33%. Under `O=C(NCC1CCCN1Cc1ccccc1)NCC1(O)CCC1` (stereo unspecified) stands -9.17%. Take `CCN(CC)S(=O)(=O)c1ccc(CNC(=O)N2CCCCCC2)cc1`: the cytotoxicity at 10 µM is -2.9%.

As to `O=C(CN1CCOCC1)N1CCN(C2CCc3ccc(F)cc32)CC1` (stereo unspecified), the cytotoxicity at 10 µM is 6.24%.

With `CC(CCN1CCCC1=O)NCc1cnc(C2CCC2)s1` (stereo unspecified), the cytotoxicity at 10 µM was -0.743%. Turning to `c1ccc2sc(N3CCCC(Cn4cncn4)C3)nc2c1` (stereo unspecified), the cytotoxicity at 10 µM was -40.1%.

On to `CC(C)n1nc2c(cc1=O)CN(Cc1nc(-c3ccco3)no1)CC2`, for which the cytotoxicity at 10 µM came to 2.35%. In the case of `OCC1CCN(c2ccc(NCc3ccsc3)nc2)CC1`, the cytotoxicity at 10 µM turned out to be 8.94%. As to `Clc1cccc(C(CNCc2ccccn2)N2CCOCC2)c1` (stereo unspecified), the cytotoxicity at 10 µM was -12%. As to `N#Cc1ccc(S(=O)(=O)NC(=O)c2csc(-c3ccco3)n2)cc1`, the cytotoxicity at 10 µM was -8.17%.

Consider `COc1ncccc1CNc1snc(Cl)c1C#N`, for which the cytotoxicity at 10 µM came out at 10.2%.

On to `CCN(CC1CN(Cc2ccn(C(C)C)n2)CCO1)c1cccnn1` (stereo unspecified), for which the cytotoxicity at 10 µM is 5.06%. Next, `CCN(CC1CCCO1)C(=O)Nc1cccc(N2CCOCC2)c1` (stereo unspecified): 8.44%; `CCOCCN1CCN(Cc2nc(C)no2)CC1CC` (stereo unspecified): 13.1%; `CC(C)c1noc(CN(Cc2ccccc2)C2CC2)n1`: 0.563%. Under `Cc1cc(NCc2ccccc2CN2CCCCC2)n2ncnc2n1` stands -1.86%; under `O=C(Nc1nnc(C2CC2)s1)NC1CCOc2ccccc21` (stereo unspecified), 24.2%; under `Cc1cc2cc(CNC3CCN(CC(=O)N(C)C)CC3)oc2cc1C`, -5.95%. Under `CCc1ncc(C(=O)N2CCn3c(CC)nnc3C2)s1` stands 1.03%; under `O=C(NCCCNC(=O)C1CCC1)NCCn1cccc1`, 0.215%. On to `OCC(O)CSCc1ccc(Cl)cc1Cl` (stereo unspecified), for which the cytotoxicity at 10 µM was -148%. On to `CC1COCCN1Cc1nc(Cc2ccccc2)no1` (stereo unspecified), for which the cytotoxicity at 10 µM came to 5.17%. Under `Cc1nnc(CN2CCCC2c2ccsc2)o1` (stereo unspecified) stands 3.22%; under `NC(=O)CNC(=O)c1ccc(CNCc2ccc(F)cc2F)cc1`, -43.4%; under `CC(C)N(Cc1ccc(C#N)cc1)C(=O)Nc1ccccn1`, -0.518%. For `OC1CCN(Cc2ccc(CNc3ccc(Cl)cn3)cc2)CC1`, the cytotoxicity at 10 µM is 0.313%. Under `O=C(CN1CCOCC1CC(=O)c1ccco1)NCc1ccccn1` (stereo unspecified) stands -4.92%; under `Cn1nc(C(C)(C)C)cc1NC(=O)Cn1ccccc1=O`, -10.5%; under `CCCS(=O)(=O)N1C[C@@H](c2ccccc2)[C@@]2(CCNC2=O)C1`, -109%. Regarding `O=C(c1ccncc1)N1CCC2(CC1)CCN(C(=O)c1cccnc1)C2`, the cytotoxicity at 10 µM is -93%. For the compound `Cc1cnc(N2CCc3c(c(COc4cncnc4)nn3C)C2)nc1`, the cytotoxicity at 10 µM is -98.8%. Next, `NC(=O)[C@H]1CCCN(c2nccc(-c3c[nH]nc3-c3cccnc3)n2)C1`: -5.89%.

Take `COc1cccc(OC)c1-c1ccnc2cc(CC(=O)NC(C)C)nn12`: the cytotoxicity at 10 µM was -8.05%. In the case of `CC(C)[C@H](NS(C)(=O)=O)C(=O)NCc1cc(-c2ccco2)nn1C`, the cytotoxicity at 10 µM was -10.5%. Under `CSc1ccc(C(C(=O)O)N2CCC(CO)CC2)cc1` (stereo unspecified) stands 3.68%; under `Cc1nccn1-c1ccc(NC(=O)C2CCCN2Cc2ccoc2)cc1` (stereo unspecified), 0.184%.

With `OC[C@@H]1CCCN1Cc1cn(C2CCN(C3CCCC3)CC2)nn1`, the cytotoxicity at 10 µM is -3.73%.

As to `Cc1c[nH]c(CN2CCCCC2CCn2ccnc2C)c(C)c1=O` (stereo unspecified), the cytotoxicity at 10 µM came to 0.585%. Consider `CSCC[C@@H](CO)Nc1ccc(-c2nc(C3CC3)no2)cn1`, for which the cytotoxicity at 10 µM was 0.957%.

Regarding `Cc1ccc(F)c(NC(=O)CCC(=O)N(C)Cc2nc(C)c[nH]2)c1`, the cytotoxicity at 10 µM is 7.05%. Under `COCc1cc(N2CCN(c3ccc(Cl)cn3)CC2)n2nccc2n1` stands 8.89%; under `Oc1cc(CN2CCCCC2c2cccnc2)nc2c(F)cccc12` (stereo unspecified), -6.88%.

Regarding `CN(C)c1ncc(CNC2CC(=O)N(CCc3cccc(Cl)c3)C2)s1` (stereo unspecified), the cytotoxicity at 10 µM was -132%. Next, `CN(CC(=O)N1CCOC(CCc2ccccc2)C1)Cc1ccccn1` (stereo unspecified): -1.83%.

Turning to `CSCc1noc(CNC(=O)C2CCN(C3CCCCC3)CC2)n1`, the cytotoxicity at 10 µM is 8.45%. Under `Cc1cc(C(=O)N2CCCC3(CNC(=O)O3)C2)c2c(C)nn(C)c2n1` (stereo unspecified) stands 10.8%. Under `CCOCCC(=O)N1CCc2cccc(S(=O)(=O)N3CCOCC3)c2C1` stands -7.41%. Regarding `Cc1nccc(-c2cccc(NCC(=O)N3CCCC(C)C3)c2)n1` (stereo unspecified), the cytotoxicity at 10 µM is -6.27%.

Turning to `CC(=O)Nc1nc(C(=O)N2CCCC(n3nc(C)nc3C)C2)cs1` (stereo unspecified), the cytotoxicity at 10 µM is -2.06%.

Consider `CCNc1cc2c(nn1)CCN(C(=O)c1ccnc(-n3ccnc3)c1)C2`, for which the cytotoxicity at 10 µM was -3.01%. Next, `Cc1cnn(CCNCC(O)COc2ccc(F)cc2)c1` (stereo unspecified): -1.76%; `NC(=O)CN1CCCN(C(=O)Cc2ccc(Br)cc2)CC1`: -6.58%.

Turning to `CC(C)(O)CN1CCN(C(=O)c2sccc2C#N)CC1`, the cytotoxicity at 10 µM is -7.3%. Next, `CCc1nc(CN2CCCN(C(=O)c3ccco3)CC2)cs1`: 5.03%; `CCn1cc(NC(=O)C2CCN(Cc3nc(C(C)C)no3)CC2)cn1`: 0.449%; `O=C(CCNC(=O)c1ccoc1)Nc1cc(F)cc(F)c1`: -7.41%. As to `Cc1noc(C)c1CN1CCc2nn(C(C)C)c(=O)cc2C1`, the cytotoxicity at 10 µM is -8.87%. Regarding `COC(C(=O)N1CCCN(Cc2cscn2)CC1)c1ccccc1` (stereo unspecified), the cytotoxicity at 10 µM was -8.34%. Under `c1c(CN2CCCC2)nc2n1CCN(C1CCOCC1)C2` stands 0.641%; under `CC(C)n1nc(Cn2cccc2)c2c1CN(Cc1ccoc1)C2`, 1.49%; under `O=C(NCC1CC1)[C@H]1C[C@@H]2CCN(CCc3ccccc3)C[C@H]2O1`, -75.5%. As for `CC(C)N1CC[C@H]2[C@H](C[C@@H](Cn3cccn3)N2c2nccs2)C1`, the cytotoxicity at 10 µM was 3.28%.

As for `O=C(C1CCCC1)N1C[C@@H]2CCN(c3cccnc3)C[C@@H]2C1`, the cytotoxicity at 10 µM was -78.4%. Under `CO[C@@H]1CCN(Cc2nccs2)C[C@@H]1Cc1cccc(C)c1` stands -71.8%. Next, `O=C(O)[C@]12CCCN(CC3CCOC3)C[C@H]1CN(c1ncccn1)C2` (stereo partly specified): -104%; `Cc1noc(C)c1CN1Cc2cnn(C)c2C(COCC2CC2)C1` (stereo unspecified): -76.5%; `CN(C)CCN1C[C@@H]2CN(S(=O)(=O)c3ccccc3)C[C@@H]2C1=O`: -112%. Next, `O=C(C[C@@H]1COC[C@H]2CN(Cc3cccnc3)C[C@@H]12)NCC1CC1`: 0.752%; `COCC1CN(CCOc2ccc(Cl)cc2)Cc2c1cnn2C` (stereo unspecified): -102%; `COc1cccc(CN2CCc3nc4ccsc4c(=O)n3CC2)c1`: -26.5%. On to `CN1CCCN(C(=O)c2ccnn2-c2ccc3ccccn23)CC1`, for which the cytotoxicity at 10 µM was -107%. Take `CN(C)CCN1CCO[C@H]2CCN(C(=O)c3cccs3)CC[C@@H]21`: the cytotoxicity at 10 µM was -8.32%. For `CC(C)CO[C@H]1CN(S(=O)(=O)c2cn(C)cn2)[C@@H]2CCCO[C@H]12`, the cytotoxicity at 10 µM is -148%. Next, `Cc1cnc(N2CCC3(CC2)CN(c2ccsc2)C(=O)CO3)nc1`: 7.34%; `C=C1C(C)(C)[C@@H]2CC[C@]1(C(=O)N1CCC(n3cc(CO)nn3)CC1)C2`: -7.73%; `CNC(=O)N1C[C@@H]2C[C@H](C(=O)Nc3cccnc3)[C@H](C1)O2`: -76.2%.
